Measured values as given in ChEMBL document CHEMBL1126155, “Renin inhibitory pentols showing improved enteral bioavailability” (J Med Chem, 1992).

Columns and labels:
Renin [1] = target: T1, Renin (Homo sapiens, UniProt P00797); test: Concentration required for 50% inhibition of human kidney renin
T1 sequence (P00797 whole entry): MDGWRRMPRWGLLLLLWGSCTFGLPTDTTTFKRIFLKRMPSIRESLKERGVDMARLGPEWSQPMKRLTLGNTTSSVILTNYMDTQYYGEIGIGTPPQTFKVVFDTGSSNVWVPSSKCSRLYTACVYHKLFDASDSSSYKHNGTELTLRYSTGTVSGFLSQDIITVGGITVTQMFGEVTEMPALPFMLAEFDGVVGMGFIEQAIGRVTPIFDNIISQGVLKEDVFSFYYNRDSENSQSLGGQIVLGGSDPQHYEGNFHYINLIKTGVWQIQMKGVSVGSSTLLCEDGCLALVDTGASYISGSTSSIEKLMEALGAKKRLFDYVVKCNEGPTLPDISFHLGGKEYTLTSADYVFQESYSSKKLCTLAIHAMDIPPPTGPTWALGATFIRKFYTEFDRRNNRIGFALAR

Renin [2] = target: T1, Renin; test: Concentration required for 50% inhibition of human plasma renin; type: cell-free
Summary of the method: (§1)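 Plasma renin from dog, human, rat, rhesus monkey or sheep plasma; assayed by a previously described plasma method, modified to be buffered at pH 7.4; IC50 in M.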

Cathepsin D = Cathepsin D (Homo sapiens, UniProt P07339); test: Concentration required for 50% inhibition of cathepsin D
Summary of the method: (§2)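 Pepsin and cathepsin D inhibition measured by an earlier-described method; inhibitor tested at concentrations up to 10^-4 M.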

Pepsin A = Pepsin A (Homo sapiens, UniProt P0DJD9); test: Inhibition of pepsin; summary of the method: as §2
Renin [3] = target: T2, Renin (Rattus norvegicus, UniProt P08424); test: Concentration required for 50% inhibition of rat plasma renin; type: cell-free; summary of the method: as §1
T2 sequence (P08424 whole entry): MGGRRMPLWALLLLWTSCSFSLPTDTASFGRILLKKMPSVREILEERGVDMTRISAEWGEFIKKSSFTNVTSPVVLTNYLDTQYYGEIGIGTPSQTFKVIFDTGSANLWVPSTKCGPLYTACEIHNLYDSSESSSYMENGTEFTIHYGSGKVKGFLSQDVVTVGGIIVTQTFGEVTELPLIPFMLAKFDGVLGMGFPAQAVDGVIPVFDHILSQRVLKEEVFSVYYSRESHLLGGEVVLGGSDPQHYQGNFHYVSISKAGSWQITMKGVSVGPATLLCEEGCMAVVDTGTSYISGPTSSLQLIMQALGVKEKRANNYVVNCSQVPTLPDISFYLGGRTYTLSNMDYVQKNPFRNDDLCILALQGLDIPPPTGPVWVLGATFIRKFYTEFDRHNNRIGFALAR

Renin (Canis familiaris) = test: Concentration required for 50% inhibition of dog plasma renin
Renin (Ovis aries) = test: Concentration required for 50% inhibition of sheep plasma renin
Renin (Macaca mulatta) = test: Concentration required for 50% inhibition of rhesus monkey plasma renin

Sequence of Pepsin A (P0DJD9 whole entry): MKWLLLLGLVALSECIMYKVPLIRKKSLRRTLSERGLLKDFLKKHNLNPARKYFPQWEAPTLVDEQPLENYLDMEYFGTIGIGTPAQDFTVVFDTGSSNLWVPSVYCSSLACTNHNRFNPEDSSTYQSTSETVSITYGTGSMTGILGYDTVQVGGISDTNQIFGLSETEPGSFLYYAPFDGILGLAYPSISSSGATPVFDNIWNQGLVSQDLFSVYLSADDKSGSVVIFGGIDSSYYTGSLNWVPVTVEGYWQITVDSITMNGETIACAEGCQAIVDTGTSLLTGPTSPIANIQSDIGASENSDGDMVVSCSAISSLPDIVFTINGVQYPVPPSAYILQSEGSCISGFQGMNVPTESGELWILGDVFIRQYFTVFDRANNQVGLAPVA
Sequence of Cathepsin D (P07339 65-162 limits assumed): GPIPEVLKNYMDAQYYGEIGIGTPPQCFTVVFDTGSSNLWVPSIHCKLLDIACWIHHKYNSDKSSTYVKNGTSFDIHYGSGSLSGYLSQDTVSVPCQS
Sequence of Cathepsin D (P07339 169-412 limits assumed): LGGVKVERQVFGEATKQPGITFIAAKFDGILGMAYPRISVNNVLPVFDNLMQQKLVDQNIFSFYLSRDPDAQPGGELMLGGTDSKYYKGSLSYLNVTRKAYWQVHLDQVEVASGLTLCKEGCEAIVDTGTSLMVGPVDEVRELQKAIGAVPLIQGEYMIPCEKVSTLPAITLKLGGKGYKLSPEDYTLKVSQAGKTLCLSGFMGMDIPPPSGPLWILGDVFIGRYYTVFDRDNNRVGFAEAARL

SMILES	IC50 (Renin [1]) [nM]	IC50 (Renin [2]) [nM]	IC50 (Cathepsin D) [nM]	IC50 (Pepsin A) [nM]	IC50 (Renin [3]) [nM]	IC50 (Renin (Canis familiaris)) [nM]	IC50 (Renin (Ovis aries)) [nM]	IC50 (Renin (Macaca mulatta)) [nM]
CN(CCN(C)C(=O)N1CCOCC1)C(=O)O[C@@H](Cc1ccccc1)C(=O)NC(Cc1cnc[nH]1)C(=O)N[C@@H](CC1CCCCC1)[C@@H](O)[C@@H](O)[C@H](O)[C@H](O)CO (stereo partly specified)	2.4	1.5	–	–	–	–	–	–
CCC[C@H](NC(=O)[C@H](Cc1ccccc1)NC(=O)[C@@H](N)[C@@H](C)CC)C(=O)N[C@@H](CC1CCCCC1)[C@@H](O)[C@@H](O)[C@H](O)[C@H](O)CO	50	110	–	–	–	–	–	–
CCC[C@H](NC(=O)[C@H](Cc1ccccc1)NC(=O)[C@@H](N)[C@@H](C)CC)C(=O)N[C@@H](CC1CCCCC1)[C@@H](O)[C@@H](O)[C@H](O)[C@@H](O)CO	120	420	–	–	–	–	–	–
CC(C)(C)S(=O)(=O)CC(Cc1ccccc1)C(=O)NC(Cc1c[nH]cn1)C(=O)N[C@@H](CC1CCCCC1)[C@@H](O)[C@@H](O)[C@H](O)[C@H](O)CO (stereo partly specified)	4.4	4.5	> 100000	> 100000	8000	110	100	11
N[C@H]1CC[C@@H](C(=O)N[C@@H](Cc2ccccc2)C(=O)NC(Cc2c[nH]cn2)C(=O)N[C@@H](CC2CCCCC2)[C@@H](O)[C@@H](O)[C@H](O)[C@H](O)CO)CC1 (stereo partly specified)	12	22	–	–	–	–	–	–
